Measured values reported in ChEMBL document CHEMBL4145584, “Non-geminal Aliphatic Dihalogenation Pattern in Dichlorinated Diaporthins from Hamigera fusca NRRL 35721” (2018).

Columns and labels:
Type in all cases: functional
[1] = Cytotoxicity against human CCD25sk cells after 72 hrs by MTT assay
Method in brief: (§1)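 Human cell panel of fibroblasts (CCD25sk), neuroblastoma (SHSY5), pancreatic carcinoma (MiaPaca-2), breast adenocarcinoma (MCF-7), hepatocellular carcinoma (HepG2), melanoma (A2058) and lung carcinoma (A549), tested by colorimetric MTT viability read-out. Doxorubicin served as positive control, and results were expressed as CC50.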

SH-SY5Y = test: Cytotoxicity against human SH-SY5Y cells after 72 hrs by MTT assay; method in brief: as §1
HeLa = test: Cytotoxicity against human HeLa cells
MIA PaCa-2 = test: Cytotoxicity against human MIAPaCa2 cells after 72 hrs by MTT assay; conditions: MIA PaCa-2, 72 h; method in brief: as §1
MCF7 = test: Cytotoxicity against human MCF7 cells after 72 hrs by MTT assay; conditions: MCF7, 72 h; method in brief: as §1
HepG2 = test: Cytotoxicity against human HepG2 cells after 72 hrs by MTT assay; conditions: HepG2, 72 h; method in brief: as §1
A2058 = test: Cytotoxicity against human A2058 cells after 72 hrs by MTT assay; conditions: A2058, 72 h; method in brief: as §1
A549 = test: Cytotoxicity against human A549 cells after 72 hrs by MTT assay; conditions: A549, 72 h; method in brief: as §1

Row | Structure (SMILES) | CC50 [1] [µM] | CC50 (SH-SY5Y) [µM] | also measured
1 | COc1cc(OC)c2c(=O)oc(C[C@@H](O)C(Cl)Cl)cc2c1 | 27 | 19.4 | 
2 | COc1cc(O)c2c(=O)oc(C[C@@H](O)C(Cl)Cl)cc2c1 |  |  | CC50 (HeLa): 28 µM
3 | COc1cc(OC)c2c(=O)oc([C@@H](Cl)[C@@H](O)CCl)cc2c1 (relative stereo) |  | 36.2 | 
4 | COc1cc(OC)c2c(=O)oc([C@H](Cl)[C@@H](O)CCl)cc2c1 (relative stereo) |  | 39.2 | 
5 | COc1cccc2c1C(=O)c1c(O)c3c(c(O)c1C2=O)C[C@@](O)(C(=O)CO)C[C@@H]3O[C@H]1C[C@H](N)[C@H](O)[C@H](C)O1 [DOXORUBICIN] | 0.85 | 0.7 | CC50 (MIA PaCa-2): 2.97 µM; CC50 (MCF7): 7 µM; CC50 (HepG2): 1.95 µM; CC50 (A2058): 1.79 µM; CC50 (A549): 10.5 µM
